Test results taken from ChEMBL document CHEMBL4028870, “Controlling Plasma Stability of Hydroxamic Acids: A MedChem Toolbox” (J Med Chem, 2017).

How the values were obtained:
[1] = tested on: Plasma; test: Stability in rat plasma at 10 uM up to 360 mins in presence of EDTA by LC-MS/MS analysis; type: ADME, cell-free; conditions: 6 h
In short: (§1)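 Rat plasma incubated in duplicate at 37 °C with 10 µM test compound (1% methanol), plus either 1 mM DTNB (11) or 0.5 mM EDTA (12). Duplicate controls used methanol in place of the inhibitor. Samples taken from 0 to 360 min and quenched with 9 volumes of cold methanol containing internal standard. Remaining compound measured by LC-MS/MS relative to T0.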

[2] = Half life in rat plasma at 10 uM up to 360 mins by LC-MS/MS analysis; type: ADME, cell-free
In short: (§2)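 Plasma incubated in duplicate at 37 °C with 10 µM test compound (1% methanol; from 1 mM methanol stock). Samples taken at 0, 15, 30, 60, 120, 240 and 360 min and quenched with 9 volumes of ice-cold methanol containing 500 nM internal standard, then centrifuged. Analyte/IS area ratios were quantified by LC-MS/MS as % remaining versus T0. t1/2 = −0.693/k, with k from the slope of log % remaining versus time.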

[3] = Half life in human plasma at 10 uM up to 360 mins by LC-MS/MS analysis; type: ADME, cell-free; in short: as §2
[4] = biological target: T1, Liver carboxylesterase 1 (Homo sapiens, UniProt P23141); test: Drug metabolism assessed as human CES1-mediated compound hydrolysis after 6 hrs; type: ADME
T1 sequence (P23141 whole entry): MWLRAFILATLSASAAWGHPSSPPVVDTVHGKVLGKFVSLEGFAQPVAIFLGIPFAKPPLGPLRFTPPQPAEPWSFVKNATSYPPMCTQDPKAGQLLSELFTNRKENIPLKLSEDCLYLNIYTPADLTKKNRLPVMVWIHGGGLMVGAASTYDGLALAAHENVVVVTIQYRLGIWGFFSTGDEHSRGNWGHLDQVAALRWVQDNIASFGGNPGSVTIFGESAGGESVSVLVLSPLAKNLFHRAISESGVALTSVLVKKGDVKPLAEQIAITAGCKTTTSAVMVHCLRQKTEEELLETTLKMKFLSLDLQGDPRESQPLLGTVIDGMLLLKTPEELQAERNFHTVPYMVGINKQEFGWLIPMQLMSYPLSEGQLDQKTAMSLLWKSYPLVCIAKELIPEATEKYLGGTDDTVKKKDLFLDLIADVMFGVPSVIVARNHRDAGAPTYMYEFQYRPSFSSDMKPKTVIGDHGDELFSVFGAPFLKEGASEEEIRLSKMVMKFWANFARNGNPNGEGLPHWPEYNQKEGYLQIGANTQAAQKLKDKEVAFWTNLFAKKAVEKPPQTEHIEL

[5] = biological target: T2, Liver carboxylesterase 1 (Mus musculus, UniProt Q8VCC2); test: Drug metabolism assessed as mouse CES1-mediated compound hydrolysis after 6 hrs; type: ADME
T2 sequence (Q8VCC2 whole entry): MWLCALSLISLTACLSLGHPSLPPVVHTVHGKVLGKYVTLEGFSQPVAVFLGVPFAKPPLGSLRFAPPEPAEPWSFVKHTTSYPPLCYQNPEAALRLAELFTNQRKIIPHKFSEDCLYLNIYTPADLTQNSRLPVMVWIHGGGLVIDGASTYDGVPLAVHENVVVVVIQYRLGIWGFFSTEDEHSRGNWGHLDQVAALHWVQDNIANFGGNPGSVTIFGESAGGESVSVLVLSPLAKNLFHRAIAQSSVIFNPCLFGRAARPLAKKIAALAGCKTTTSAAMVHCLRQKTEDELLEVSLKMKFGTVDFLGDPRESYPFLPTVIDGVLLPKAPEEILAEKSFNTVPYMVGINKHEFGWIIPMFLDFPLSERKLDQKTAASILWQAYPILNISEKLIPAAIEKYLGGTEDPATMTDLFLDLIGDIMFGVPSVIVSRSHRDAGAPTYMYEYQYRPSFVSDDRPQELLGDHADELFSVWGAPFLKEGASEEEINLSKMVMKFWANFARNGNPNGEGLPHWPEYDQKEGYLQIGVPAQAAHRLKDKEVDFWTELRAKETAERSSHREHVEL

[6] = Half life in rat intestinal microsomes at 1 uM up to 120 mins by LC-MS/MS analysis; type: ADME, Intestine, Microsome
In short: (§3)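 Run under non-oxidative conditions, in duplicate at 37 °C: 1 µM test compound (1% methanol) with 1 mg/mL rat liver or rat intestinal microsomal protein. Samples taken at 0, 15, 30, 60 and 120 min and quenched with 4 volumes of cold methanol or acetonitrile containing 200 nM internal standard. Triplicate controls used denatured microsomes. LC-MS/MS gave % remaining versus T0; t1/2 = −0.693/k.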

[7] = Half life in rat liver microsomes at 1 uM up to 120 mins by LC-MS/MS analysis; type: ADME, microsome; in short: as §3
[8] = tested on: Plasma; test: Stability in rat plasma at 10 uM up to 360 mins in presence of DTNB by LC-MS/MS analysis; type: ADME, cell-free; conditions: 6 h; in short: as §1
[9] = Half life in human liver microsomes at 10 uM up to 120 mins by LC-MS/MS analysis; type: ADME, microsome

Row | Stability [1] | half-life at 10 µM [2] | half-life at 10 µM [3] | Structure (SMILES) | further results
1 | Unstable | 1.5 h | > 6 h | CC(Cc1ccccc1)(C(=O)NO)C(=O)NCc1ccccc1 (centres undefined) | –
2 | Unstable | 0.7 h | > 6 h | O=C(NO)C1Cc2ccccc2CN1S(=O)(=O)c1ccccc1 (centres undefined) | –
3 | Unstable | 0.9 to 0.93 h | > 6 h | O=C(CCCCc1ccccc1)NO | –
4 | Unstable | 3.3 h | > 6 h | O=C(NO)C(Cc1ccccc1)C(=O)NCc1ccncc1 (centres undefined) | –
5 | Unstable | – | – | O=C(NO)C(Cc1ccccc1)C(=O)NCc1ccc(F)cc1 (centres undefined) | –
6 | – | > 6 h | > 6 h | O=C(C=C(c1ccccc1)c1ccccc1)NO | Drug metabolism [4]: Metabolite_Detected; Drug metabolism [5]: Metabolite_Detected
7 | – | > 6 h | > 6 h | O=C(CC1CCCCC1)NO | –
8 | – | > 6 h | > 6 h | O=C(NO)C1CCN(C(=O)c2ccccc2)C1 (centres undefined) | –
9 | – | > 6 h | > 6 h | O=C(CC(=O)Nc1ccccc1)NO | –
10 | – | > 6 h | > 6 h | O=C(N[C@@H](CO)C(=O)NO)c1ccc(-c2ccccc2)cc1 | –
11 | – | > 6 h | > 6 h | CS(=O)(=O)C(CCc1ccccc1)(Cc1ccccc1)C(=O)NO (centres undefined) | –
12 | – | > 6 h | > 6 h | CC(CCc1ccccc1)(C(=O)NO)S(=O)(=O)c1ccccc1 (centres undefined) | –
13 | – | > 6 h | > 6 h | O=C(NO)C1(C(=O)NCc2ccccc2)CC1 | –
14 | – | > 6 h | > 6 h | C[C@H](NCc1ccccc1)C(=O)NO | –
15 | – | > 6 h | > 6 h | O=C(NO)[C@@H](Cc1ccccc1)N(Cc1ccccc1)S(=O)(=O)c1ccccc1 | –
16 | – | > 6 h | > 6 h | O=C(NO)C(CCc1ccccc1)S(=O)(=O)c1ccccc1 (centres undefined) | –

More lines, now with the values behind:

Row | Structure (SMILES) | Stability [1] | half-life at 10 µM [2] | half-life at 10 µM [3] | further results
17 | O=C(NO)C(Cc1ccccc1)C(=O)NCc1ccccc1 (centres undefined) | Unstable | 0.8 h | > 6 h | Drug metabolism [4]: Metabolite_Detected; Drug metabolism [5]: Metabolite_Detected
18 | O=C(CCc1ccccc1)NO | Unstable | – | – | Drug metabolism [4]: Metabolite_Detected; half-life at 1 µM [6]: > 6 h; half-life at 1 µM [7]: 0.25 h; Drug metabolism [5]: Metabolite_Detected
19 | CC(CCc1ccccc1)C(=O)NO (centres undefined) | – | > 6 h | > 6 h | –
20 | O=C(CCCC1CCCCC1)NO | – | 0.05 h | > 6 h | Drug metabolism [4]: Metabolite_Detected; Drug metabolism [5]: Metabolite_Detected
21 | O=C(CC(=O)NCc1ccccc1)NO | – | > 6 h | > 6 h | –
22 | O=C(CC12CC3CC(CC(C3)C1)C2)NO | – | > 6 h | > 6 h | –
23 | O=C(/C=C/c1ccc(S(=O)(=O)Nc2ccccc2)cc1)NO | – | > 6 h | > 6 h | –
24 | O=C(CC(=O)NCc1ccc(F)cc1)NO | – | > 6 h | > 6 h | –
25 | O=C(NO)[C@H](Cc1ccccc1)NS(=O)(=O)c1ccccc1 | Unstable | 0.1 h | > 6 h | –
26 | O=C(CCCCCc1ccccc1)NO | Unstable | 4.5 h | > 6 h | –
27 | O=C(CCC(=O)Nc1ccccc1)NO | – | 0.43 h | 2.4 h | Drug metabolism [4]: Metabolite_Detected; Drug metabolism [5]: Metabolite_Detected
28 | O=C(NO)C(Cc1ccncc1)C(=O)NCc1ccccc1 (centres undefined) | Unstable | 4.5 h | > 6 h | –
29 | O=C(CCNC(=O)c1ccccc1)NO | Unstable | 2.5 h | > 6 h | –
30 | CC(C)(C(=O)NO)C(=O)NCc1ccccc1 | – | > 6 h | > 6 h | –
31 | O=C(NO)C(CCc1ccccc1)Cc1ccccc1 (centres undefined) | – | > 6 h | > 6 h | –
32 | CC(C(=O)NO)C(=O)NCc1ccccc1 (centres undefined) | – | > 6 h | > 6 h | –
33 | CC(C)[C@H](C(=O)NO)N(Cc1ccccc1)S(=O)(=O)c1ccccc1 | – | > 6 h | > 6 h | –
34 | O=C(CCNCc1ccccc1)NO | Unstable | 2.1 h | > 6 h | –

Row | Structure (SMILES) | Stability [1] | half-life at 10 µM [2] | half-life at 10 µM [3] | further results
35 | O=C(CCC12CC3CC(CC(C3)C1)C2)NO | – | 0.5 h | > 6 h | Stability [8]: Unstable
36 | O=C(CCC1CCCCC1)NO | – | 0.06 h | > 6 h | Drug metabolism [4]: Metabolite_Detected; Drug metabolism [5]: Metabolite_Detected
37 | O=C(CNC(=O)Cc1ccccc1)NO | Unstable | 0.29 h | > 6 h | –
38 | O=C(NO)C1(NS(=O)(=O)c2ccccc2)CCOCC1 | – | > 6 h | > 6 h | –
39 | O=C(CNC(=O)c1ccccc1)NO | Unstable | 0.58 h | > 6 h | –
40 | O=C(NO)C(Cc1ccc2ccccc2c1)C(=O)NCc1ccccc1 (centres undefined) | Unstable | 0.1 h | > 6 h | Drug metabolism [4]: Metabolite_Detected; Drug metabolism [5]: Metabolite_Detected
41 | O=C(NCC(C(=O)NO)N1CCCCC1)c1ccccc1 (centres undefined) | Unstable | 0.4 h | > 6 h | –
42 | O=C(CNCCc1ccccc1)NO | Unstable | 0.5 h | > 6 h | –
43 | O=C(NO)[C@H](Cc1ccccc1)NCc1ccccc1 | Unstable | 1.8 h | > 6 h | –
44 | O=C(CNCc1ccccc1)NO | Unstable | 3.6 h | > 6 h | –
45 | O=C(/C=C/c1ccc(-c2ccccc2)cc1)NO | – | > 6 h | > 6 h | –
46 | CC(Cc1ccccc1)(C(=O)NO)C(=O)NCc1ccc(F)cc1 (centres undefined) | Unstable | – | – | –
47 | CC(C(=O)NO)C(=O)NCc1ccc(F)cc1 (centres undefined) | – | > 6 h | > 6 h | –
48 | O=C(CCCCCCc1ccccc1)NO | – | > 6 h | > 6 h | –
49 | O=C(/C=C/c1ccc(Cl)cc1Cl)NO [CINNAMIC ACID HYDROXAMATE] | – | > 6 h | > 6 h | –
50 | CCCCc1nc2cc(/C=C/C(=O)NO)ccc2n1CCN(CC)CC [PRACINOSTAT] | – | > 6 h | > 6 h | –
51 | CC(=O)Oc1cc2c(s1)CCN(C(C(=O)C1CC1)c1ccccc1F)C2 (centres undefined) [PRASUGREL] | – | – | – | half-life at 1 µM [6]: 0.0167 h
52 | CCOC(=O)[C@H](CCc1ccccc1)N[C@@H](C)C(=O)N1[C@H](C(=O)O)C[C@H]2CCCC[C@@H]21 [TRANDOLAPRIL] | – | – | – | half-life at 10 µM [9]: 0.333 h; half-life at 1 µM [7]: 0.117 h
